According to ChEMBL document CHEMBL2424551, “Synthesis, in vitro evaluation and molecular modelling of naphthalimide analogue as anticancer agents” (2013):
Calls of active or inactive are those of the source. The calls are words filed in the database; no cut-off is given here.

Columns and labels:
Assay type in all cases: functional
IGROV-1 = assay: Growth inhibition of human IGROV1 cells at 10 uM after 48 hrs by SRB assay; settings: IGROV-1, 48 h, read-out: GI
In short: (§1)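 Cells grown in RPMI 1640 with 5% FBS and 2 mM L-glutamine, plated at 5000–40,000 cells/well by doubling time and preincubated 24 h (37 °C, 5% CO2); a time-zero plate is TCA-fixed. Single dose added, then 48 h incubation. Fixed with cold TCA, stained with 0.4% SRB, dye solubilized in 10 mM Tris base, absorbance at 515 nm; percent growth vs time-zero and untreated control.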

SF-295 = assay: Growth inhibition of human SF295 cells at 10 uM after 48 hrs by SRB assay; settings: SF-295, 48 h, read-out: GI; in short: as §1
PC-3 = assay: Growth inhibition of human PC3 cells at 10 uM after 48 hrs by SRB assay; settings: PC-3, 48 h, read-out: GI; in short: as §1
K562 = assay: Growth inhibition of human K562 cells at 10 uM after 48 hrs by SRB assay; settings: K562, 48 h, read-out: GI; in short: as §1
[1] = Growth inhibition of human HCC2998 cells at 10 uM after 48 hrs by SRB assay; settings: HCC 2998, 48 h, read-out: GI; in short: as §1
SR = assay: Growth inhibition of human SR cells at 10 uM after 48 hrs by SRB assay; settings: read-out: GI
In short: (§2)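 NCI 60-cell-line screen with a single 10 µM dose. Cells are grown in RPMI 1640 with 5% FBS and 2 mM L-glutamine, plated at 5000–40,000 cells/well according to doubling time, and preincubated 24 h at 37 °C, 5% CO2; time-zero plates are TCA-fixed at that point. Drug exposure is 48 h. Adherent cells are fixed with cold TCA, stained with 0.4% SRB in 1% acetic acid and read at 515 nm. Percent growth is calculated relative to time-zero and untreated controls and reported as GI%.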

NCI-H226 = assay: Growth inhibition of human NCI-H226 cells at 10 uM after 48 hrs by SRB assay; settings: NCI-H226, 48 h, read-out: GI; in short: as §1
A549 = assay: Growth inhibition of human A549 cells at 10 uM after 48 hrs by SRB assay; settings: A549, 48 h, read-out: GI; in short: as §1
UO-31 = assay: Growth inhibition of human UO31 cells at 10 uM after 48 hrs by SRB assay; settings: UO-31, 48 h, read-out: GI; in short: as §2
RPMI-8226 = assay: Growth inhibition of human RPMI8226 cells at 10 uM after 48 hrs by SRB assay; settings: RPMI-8226, 48 h, read-out: GI; in short: as §1
OVCAR-4 = assay: Growth inhibition of human OVCAR4 cells at 10 uM after 48 hrs by SRB assay; settings: OVCAR-4, 48 h, read-out: GI; in short: as §1
COLO 205 = assay: Growth inhibition of human COLO205 cells at 10 uM after 48 hrs by SRB assay; settings: COLO 205, 48 h, read-out: GI; in short: as §1
ACHN = assay: Growth inhibition of human ACHN cells at 10 uM after 48 hrs by SRB assay; settings: read-out: GI; in short: as §1
M14 = assay: Growth inhibition of human M14 cells at 10 uM after 48 hrs by SRB assay; settings: M14, 48 h, read-out: GI; in short: as §1
SF-539 = assay: Growth inhibition of human SF539 cells at 10 uM after 48 hrs by SRB assay; settings: SF-539, 48 h, read-out: GI; in short: as §1
UACC-257 = assay: Growth inhibition of human UACC257 cells at 10 uM after 48 hrs by SRB assay; settings: UACC-257, 48 h, read-out: GI; in short: as §2
UACC-62 = assay: Growth inhibition of human UACC62 cells at 10 uM after 48 hrs by SRB assay; settings: UACC-62, 48 h, read-out: GI; in short: as §2
CAKI-1 = assay: Growth inhibition of human Caki1 cells at 10 uM after 48 hrs by SRB assay; settings: CAKI-1, 48 h, read-out: GI; in short: as §1
[2] = Growth inhibition of human NCI-ADR-RES cells at 10 uM after 48 hrs by SRB assay; settings: read-out: GI; in short: as §1
MDA-MB-468 = assay: Growth inhibition of human MDA-MB-468 cells at 10 uM after 48 hrs by SRB assay; in short: as §1
MOLT-4 = assay: Growth inhibition of human MOLT4 cells at 10 uM after 48 hrs by SRB assay; in short: as §1
OVCAR-3 = assay: Growth inhibition of human OVCAR3 cells at 10 uM after 48 hrs by SRB assay; settings: OVCAR-3, 48 h, read-out: GI; in short: as §1
RXF 393 = assay: Growth inhibition of human RXF393 cells at 10 uM after 48 hrs by SRB assay; settings: RXF 393, 48 h, read-out: GI; in short: as §1
CCRF-CEM = assay: Growth inhibition of human CCRF-CEM cells at 10 uM after 48 hrs by SRB assay; settings: read-out: GI; in short: as §1
HOP-92 = assay: Growth inhibition of human HOP92 cells at 10 uM after 48 hrs by SRB assay; settings: HOP-92, 48 h, read-out: GI; in short: as §1
A498 = assay: Growth inhibition of human A498 cells at 10 uM after 48 hrs by SRB assay; settings: A498, 48 h, read-out: GI; in short: as §1
SNB-75 = assay: Growth inhibition of human SNB75 cells at 10 uM after 48 hrs by SRB assay; settings: SNB-75, 48 h, read-out: GI; in short: as §2
HCT-15 = assay: Growth inhibition of human HCT15 cells at 10 uM after 48 hrs by SRB assay; settings: HCT-15, 48 h, read-out: GI; in short: as §1
NCI-H23 = assay: Growth inhibition of human NCI-H23 cells at 10 uM after 48 hrs by SRB assay; settings: NCI-H23, 48 h, read-out: GI; in short: as §1
NCI-H322M = assay: Growth inhibition of human NCI-H322M cells at 10 uM after 48 hrs by SRB assay; settings: read-out: GI; in short: as §1
SK-MEL-2 = assay: Growth inhibition of human SK-MEL-2 cells at 10 uM after 48 hrs by SRB assay; settings: SK-MEL-2, 48 h, read-out: GI; in short: as §1
DU-145 = assay: Growth inhibition of human DU145 cells at 10 uM after 48 hrs by SRB assay; settings: DU-145, 48 h, read-out: GI; in short: as §1
MDA-MB-231 = assay: Growth inhibition of human MDA-MB-231 cells at 10 uM after 48 hrs by SRB assay; settings: MDA-MB-231, 48 h, read-out: GI; in short: as §1
SK-OV-3 = assay: Growth inhibition of human SKOV3 cells at 10 uM after 48 hrs by SRB assay; settings: SK-OV-3, 48 h, read-out: GI; in short: as §2
SK-MEL-28 = assay: Growth inhibition of human SK-MEL-28 cells at 10 uM after 48 hrs by SRB assay; settings: SK-MEL-28, 48 h, read-out: GI; in short: as §1
SF-268 = assay: Growth inhibition of human SF268 cells at 10 uM after 48 hrs by SRB assay; settings: SF-268, 48 h, read-out: GI; in short: as §1

Compound	inhibition of growth at 10 µM (IGROV-1) [%]	inhibition of growth at 10 µM (SF-295) [%]	inhibition of growth at 10 µM (PC-3) [%]	inhibition of growth at 10 µM (K562) [%]	inhibition of growth at 10 µM [1] [%]	inhibition of growth at 10 µM (SR) [%]	inhibition of growth at 10 µM (NCI-H226) [%]	inhibition of growth at 10 µM (A549) [%]	inhibition of growth at 10 µM (UO-31) [%]	inhibition of growth at 10 µM (RPMI-8226) [%]	inhibition of growth at 10 µM (OVCAR-4) [%]	inhibition of growth at 10 µM (COLO 205) [%]	inhibition of growth at 10 µM (ACHN) [%]	inhibition of growth at 10 µM (M14) [%]	inhibition of growth at 10 µM (SF-539) [%]	inhibition of growth at 10 µM (UACC-257) [%]	inhibition of growth at 10 µM (UACC-62) [%]	inhibition of growth at 10 µM (CAKI-1) [%]	inhibition of growth at 10 µM [2] [%]	inhibition of growth at 10 µM (OVCAR-3) [%]	further results
Nc1ccc(Sc2ccc3c4c2cccc4c(=O)n2c4ccccc4nc32)cc1	65.5	88	49.6	39.7	< 20	83.9	59.4	79.4	90.7	50	26	49.2	77.9	54.6	51.5	29	68.1	94.1	43.4	22.2	inhibition of growth at 10 µM (MDA-MB-468; MDA-MB-468, 48 h, read-out: GI): 56.5%; growth inhibition (GI) (MOLT-4): Active; inhibition of growth at 10 µM (RXF 393): 27.4%; inhibition of growth at 10 µM (CCRF-CEM): 55.1%; inhibition of growth at 10 µM (HOP-92): 71.3%; inhibition of growth at 10 µM (A498): 41.2%; inhibition of growth at 10 µM (SNB-75): 56.3%; inhibition of growth at 10 µM (HCT-15): 59.5%; inhibition of growth at 10 µM (NCI-H23): 62.5%; inhibition of growth at 10 µM (NCI-H322M): 38.2%; inhibition of growth at 10 µM (SK-MEL-2): < 20%; inhibition of growth at 10 µM (DU-145): 60.7%; inhibition of growth at 10 µM (MDA-MB-231): 45.6%; inhibition of growth at 10 µM (SK-OV-3): 46.1%; inhibition of growth at 10 µM (SK-MEL-28): 26.3%; inhibition of growth at 10 µM (SF-268): 40.6%
O=c1c2cccc3c(Nc4ccc(Br)cn4)ccc(c32)c2nc3ccccc3n12	51.1	< 20	23.3	< 20	25.2	47.1	< 20	< 20	47.9	43.8	46.3	< 20	< 20	< 20	< 20	< 20	< 20	< 20	< 20	< 20	growth inhibition (GI) (MDA-MB-468): Active; inhibition of growth at 10 µM (MOLT-4; MOLT-4, 48 h, read-out: GI): < 20%; inhibition of growth at 10 µM (RXF 393): < 20%; inhibition of growth at 10 µM (CCRF-CEM): < 20%; inhibition of growth at 10 µM (HOP-92): 37.6%; inhibition of growth at 10 µM (A498): < 20%; inhibition of growth at 10 µM (SNB-75): 56%; inhibition of growth at 10 µM (HCT-15): 28%; inhibition of growth at 10 µM (NCI-H23): < 20%; inhibition of growth at 10 µM (NCI-H322M): 22.1%; inhibition of growth at 10 µM (SK-MEL-2): < 20%; inhibition of growth at 10 µM (DU-145): < 20%; inhibition of growth at 10 µM (MDA-MB-231): 33.8%; inhibition of growth at 10 µM (SK-OV-3): < 20%; inhibition of growth at 10 µM (SK-MEL-28): 27.1%; inhibition of growth at 10 µM (SF-268): < 20%
